# Experimental data of several laboratories.
# Each line is one published result; the experiments were not run side by side.
# Target: Cyclin-dependent kinase 13 (CDK13, Homo sapiens, UniProt Q14004)
Structure (SMILES),assay,conditions,remaining binding [%]
N[C@@H]1CCN(c2nccc(-c3cnn4ncccc34)n2)C1,binding,1 µM,54
O=C(c1ccc(Nc2ncc(Cl)c(-c3ccc(Cl)s3)n2)cc1)N1CCC(N2CCCC2)CC1,"binding, competition with immobilised ligand",1 µM,18
Nc1ncc2c(n1)-c1c([nH]c3ccc(C#CC4CC4)cc13)CCCC2,"binding, competition with immobilised ligand",1 µM,84
O=C(Nc1cccnn1)N1CCC(=Cc2cccc(Oc3ccc(C(F)(F)F)cn3)c2)CC1,"cell-free assay, competition with immobilised ligand",1 µM,100
COc1ncc2cc3ccccc3nc2c1C#N,"cell-free assay, competition with immobilised ligand",5 µM,92
O=C(Nc1cccnn1)N1CC(C/C=C/c2cncc(Oc3ccc(C(F)(F)F)cn3)n2)C1,"cell-free assay, competition with immobilised ligand",1 µM,98
COc1cnc(Nc2cccc(S(N)(=O)=O)c2)nc1N1CCN(c2ccccc2)CC1,"binding, competition with immobilised ligand",1 µM,21
O=C(NCC1CCOCC1)c1n[nH]cc1NC(=O)c1c(F)cccc1F,"binding, competition with immobilised ligand",1 µM,66
CN(C)c1ncc(F)c(-c2cnn3ncccc23)n1,binding,1 µM,96
O=C(NCCCN1CCOCC1)c1ccc(Nc2ncc(Cl)c(-c3ccc(Cl)s3)n2)cc1,"binding, competition with immobilised ligand",1 µM,34
N#CC1(c2ccccn2)CCN(Cc2cc(C(=O)N3CCCC3)c(=O)n3ccccc23)CC1,"cell-free assay, competition with immobilised ligand",1 µM,100
Cc1cnc(Nc2ccc(C(=O)N3CCC(N4CCCC4)CC3)cc2)nc1-c1cc2ccccc2s1,"binding, competition with immobilised ligand",1 µM,50
c1cnn2ncc(-c3ccnc(N4CCC45COC5)n3)c2c1,binding,1 µM,87
Cc1c(C(=O)O)cc(-c2ccc(C3CCNCC3)cc2)c2ccc(-c3ccc(C(F)(F)F)cc3)cc12,"binding, competition with immobilised ligand",1 µM,100
CN(c1nccc(-c2cnn3ncccc23)n1)C1CC1,binding,1 µM,100
O=C(O)[C@H]1[C@H](Cn2nnc3ccccc3c2=O)CC[C@@H]1C(=O)c1ccc(OCCC2CCOCC2)cc1,"cell-free assay, competition with immobilised ligand",1 µM,93
C[C@@H]1CCN(c2nccc(-c3cnn4ncccc34)n2)C1,binding,1 µM,72
COc1cnc(Nc2cccc(S(N)(=O)=O)c2)nc1N1CCN(c2ccccc2)C(=O)C1,"binding, competition with immobilised ligand",1 µM,94
